From ChEMBL document CHEMBL1131471, “N-[trans-2-[[2'-(acetylamino)cyclohexyl]oxy]acetyl]-L-alanyl-D-glutamic acid: a novel immunologically active carbocyclic muramyl dipeptide analogue” (1998)

Key:
[1] = system: Mus musculus; experiment: Compound was tested for its ability to enhance nonspecific resistance to expt. fungal infection in mice immunosuppressed with cyclophosphamide and infected with candida albicans at 3x 0.1 mg/kg/day; survival increase = 0/6; assay type: functional
Method in brief: (§1)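 Groups of 10 mice in a controlled room. Test substance or vehicle (distilled water) was given ip on days 1, 3 and 5. Cyclophosphamide 30 mg/kg po was given on days 2, 4 and 6. One hour after the last cyclophosphamide dose, mice were challenged with C. albicans at a level set for 70–90% mortality within 10 days in vehicle controls. Survival over 10 days was scored as (treated − CP-only survivors)/(unsuppressed control − CP-only survivors).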

[2] = system: Mus musculus; experiment: Compound was tested for its ability to enhance nonspecific resistance to expt. fungal infection in mice immunosuppressed with cyclophosphamide and infected with candida albicans at 3x10 mg/kg/day; survival increase = 1/6; assay type: functional; method in brief: as §1
[3] = system: Mus musculus; experiment: Compound was tested for its ability to enhance nonspecific resistance to expt. fungal infection in mice immunosuppressed with cyclophosphamide and infected with candida albicans at 3x1 mg/kg/day; survival increase = 0/6; assay type: functional; method in brief: as §1
[4] = system: Mus musculus; experiment: Compound was tested for its ability to enhance nonspecific resistance to expt. fungal infection in mice immunosuppressed with cyclophosphamide and infected with candida albicans at 3x30 mg/kg/day; survival increase = 1/6; assay type: functional; method in brief: as §1
[5] = system: Mus musculus; experiment: Compound was tested for its ability to enhance nonspecific resistance to expt. fungal infection in mice immunosuppressed with cyclophosphamide and infected with candida albicans at 3x100 mg/kg/day; survival increase = 1/6; assay type: functional; method in brief: as §1
[6] = system: Mus musculus; experiment: Compound was tested for its ability to enhance nonspecific resistance to expt. fungal infection in mice immunosuppressed with cyclophosphamide and infected with candida albicans at 3x 0.1 mg/kg/day;survival increase = 0/6; assay type: functional; method in brief: as §1
[7] = system: Mus musculus; experiment: Compound was tested for its ability to enhance nonspecific resistance to expt. fungal infection in mice immunosuppressed with cyclophosphamide and infected with candida albicans at 3x10 mg/kg/day; survival increase = 0/6; assay type: functional; method in brief: as §1
[8] = system: Mus musculus; experiment: Compound was tested for its ability to enhance nonspecific resistance to expt. fungal infection in mice immunosuppressed with cyclophosphamide and infected with candida albicans at 3x100 mg/kg/day; survival increase = 2/6; assay type: functional; method in brief: as §1
[9] = system: Mus musculus; experiment: Compound was tested for its ability to enhance nonspecific resistance to expt. fungal infection in mice immunosuppressed with cyclophosphamide and infected with candida albicans at 3x1 mg/kg/day; survival increase = 1/6; assay type: functional; method in brief: as §1
[10] = system: Mus musculus; experiment: Compound was tested for its ability to enhance nonspecific resistance to expt. fungal infection in mice immunosuppressed with cyclophosphamide and infected with candida albicans at 3x10 mg/kg/day; survival increase = 2/6; assay type: functional; method in brief: as §1
[11] = system: Mus musculus; experiment: Compound was tested for its ability to enhance nonspecific resistance to expt. fungal infection in mice immunosuppressed with cyclophosphamide and infected with candida albicans at 3x10 mg/kg/day; survival increase = 3/6; assay type: functional; method in brief: as §1
[12] = system: Mus musculus; experiment: Compound was tested for its ability to enhance nonspecific resistance to expt. fungal infection in mice immunosuppressed with cyclophosphamide and infected with candida albicans at 3x100 mg/kg/day; survival increase = 3/6; assay type: functional; method in brief: as §1
[13] = system: Mus musculus; experiment: Compound was tested for its ability to enhance nonspecific resistance to expt. fungal infection in mice immunosuppressed with cyclophosphamide and infected with candida albicans at 3x 0.1 mg/kg/day; survival increase = 2/6; assay type: functional; method in brief: as §1
[14] = system: Mus musculus; experiment: Compound was tested for its ability to enhance nonspecific resistance to expt. fungal infection in mice immunosuppressed with cyclophosphamide and infected with candida albicans at 3x1 mg/kg/day; survival increase = 2/6; assay type: functional; method in brief: as §1
[15] = system: Mus musculus; experiment: Compound was tested for its ability to enhance nonspecific resistance to expt. fungal infection in mice immunosuppressed with cyclophosphamide and infected with candida albicans at 3x30 mg/kg/day; survival increase = 3/6; assay type: functional; method in brief: as §1
[16] = system: Mus musculus; experiment: Compound was tested for its ability to enhance nonspecific resistance to expt. fungal infection in mice immunosuppressed with cyclophosphamide and infected with candida albicans at 3x100 mg/kg/day; survival increase = 0/6; assay type: functional; method in brief: as §1
[17] = organism: Mus musculus; experiment: Compound was tested for its effect on number of B-cells at 2.5 microg daily dose in mouse; assay type: functional, B-cell
Method in brief: (§2)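 Female HAN–NmRi mice (3–4 weeks) got thioglycolate ip and the dose ip in 0.5 mL on days 1–3, and spleens were taken on day 4. B cells were stained with FITC goat anti-mouse IgG. T cells were stained with rat anti-Thy-1 and then FITC goat anti-rat Ig. Cells were counted by fluorescence microscopy and reported in millions as mean ± SEM with p values.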

[18] = organism: Mus musculus; experiment: Compound was tested for immunomodulatory effect on macrophage activation without costimulation with PMA measured as UV absorption difference with test sample at 0.25 microg daily dose and blank/mg of cell protein in mouse; assay type: functional
Method in brief: (§3)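 Female HAN–NmRi mice got thioglycolate ip plus the dose ip (0.5 mL) daily for 3 days and were killed on day 4. Peritoneal cells were washed out, erythrocytes lysed hypo-osmotically, and cells plated at 1.5 × 10^6/mL. They adhered for 2 h and nonadherent cells were rinsed off. Macrophages were given 160 μM ferricytochrome c in HBSS, with or without 200 nM PMA; the blank added 340 U/mL SOD. After 90 min at 37 °C, absorbance was read at […].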

[19] = organism: Mus musculus; experiment: Compound was tested for its effect on number of B-cells at 25 microg daily dose in mouse; assay type: functional, B-cell; method in brief: as §2
[20] = organism: Mus musculus; experiment: Compound was tested for its effect on number of B-cells at 0.25 microg daily dose in mouse; assay type: functional, B-cell; method in brief: as §2
[21] = organism: Mus musculus; experiment: Compound was tested for immunomodulatory effect on macrophage activation with costimulation with PMA measured as UV absorption difference with test sample at 0.25 microg daily dose and blank/mg of cell protein in mouse; assay type: functional; method in brief: as §3
[22] = organism: Mus musculus; experiment: Compound was tested for blast transformation ability of lymphocytes, stimulated in vitro with Concanavalin A expressed as amount of [3H]-thymidine incorporated in lymphocyte DNA at 0.25 microg daily dose in mouse; assay type: functional
Method in brief: (§4)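 Female HAN–NmRi mice (3–4 weeks, 17–20 g) got 1 mL thioglycolate ip, then the dose in 0.5 mL ip one hour later, repeated on days 2 and 3. On day 4, spleen lymphocytes were taken at 1 × 10^6/mL in RPMI 1640 with 10% FCS and stimulated with Con A at 16, 8 or 4 μg/mL for 2 days at 37 °C, 5% CO2. [3H]thymidine was then added for 16 h and counted by β-counter. Results are cpm, n = 5.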

[23] = organism: Mus musculus; experiment: Compound was tested for its effect on number of total spleen cells at 25 microg daily dose in mouse; assay type: functional; method in brief: as §2
[24] = organism: Mus musculus; experiment: Compound was tested for blast transformation ability of lymphocytes, stimulated in vitro with Concanavalin A expressed as amount of [3H]thymidine incorporated in lymphocyte DNA at 2.5 microg daily dose in mouse; assay type: functional; method in brief: as §4
[25] = organism: Mus musculus; experiment: Compound was tested for its effect on number of total spleen cells at 2.5 microg daily dose in mouse; assay type: functional; method in brief: as §2
[26] = organism: Mus musculus; experiment: Compound was tested for its effect on number of T cells at 0.25 microg daily dose in mouse; assay type: functional, T-cell; method in brief: as §2
[27] = organism: Mus musculus; experiment: Compound was tested for its effect on number of peritoneal macrophages at 2.5 microg daily dose in mouse; assay type: functional
Method in brief: (§5)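 Female HAN–NmRi mice got thioglycolate ip and the dose ip (0.5 mL) daily for 3 days. On day 4, peritoneal cells were washed out with ice-cold RPMI 1640. Macrophages were counted with trypan blue in a Neubauer chamber, excluding contaminating cells by morphology, and reported in millions as mean ± SEM.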

[28] = organism: Mus musculus; experiment: Compound was tested for its effect on number of peritoneal macrophages at 25 microg daily dose in mouse; assay type: functional; method in brief: as §5
[29] = organism: Mus musculus; experiment: Compound was tested for immunomodulatory effect on macrophage activation with costimulation with PMA measured as UV absorption difference with test sample at 25 microg daily dose and blank/mg of cell protein in mouse; assay type: functional; method in brief: as §3
[30] = organism: Mus musculus; experiment: Compound was tested for immunomodulatory effect on macrophage activation without costimulation with PMA measured as UV absorption difference with test sample at 2.5 microg daily dose and blank/mg of cell protein in mouse; assay type: functional; method in brief: as §3
[31] = organism: Mus musculus; experiment: Compound was tested for immunomodulatory effect on macrophage activation without costimulation with PMA measured as UV absorption difference with test sample at 25 microg daily dose and blank/mg of cell protein in mouse; assay type: functional; method in brief: as §3
[32] = organism: Mus musculus; experiment: Compound was tested for blast transformation ability of lymphocytes, stimulated in vitro with Concanavalin A expressed as amount of [3H]thymidine incorporated in lymphocyte DNA at 25 microg daily dose in mouse; assay type: functional; method in brief: as §4
[33] = organism: Mus musculus; experiment: Compound was tested for immunomodulatory effect on macrophage activation with costimulation with PMA measured as UV absorption difference with test sample at 2.5 microg daily dose and blank/mg of cell protein in mouse; assay type: functional; method in brief: as §3
[34] = organism: Mus musculus; experiment: Compound was tested for its effect on number of total spleen cells at 0.25 microg daily dose in mouse; assay type: functional; method in brief: as §2
[35] = organism: Mus musculus; experiment: Compound was tested for its effect on number of T cells at 2.5 microg daily dose in mouse; assay type: functional, T-cell; method in brief: as §2
[36] = organism: Mus musculus; experiment: Compound was tested for its effect on number of T cells at 25 microg daily dose in mouse; assay type: functional, T-cell; method in brief: as §2
[37] = organism: Mus musculus; experiment: Compound was tested for its effect on number of peritoneal macrophages at 0.25 microg daily dose in mouse; assay type: functional; method in brief: as §5
[38] = system: Mus musculus; experiment: Compound was tested for its ability to enhance nonspecific resistance to expt. fungal infection in mice immunosuppressed with cyclophosphamide and infected with candida albicans at 3x 0.1 mg/kg/day; survival increase = 3/6; assay type: functional; method in brief: as §1
[39] = system: Mus musculus; experiment: Compound was tested for its ability to enhance nonspecific resistance to expt. fungal infection in mice immunosuppressed with cyclophosphamide and infected with candida albicans at 3x1 mg/kg/day; survival increase = 3/6; assay type: functional; method in brief: as §1

## CCCCCC(=O)NC1CCCCC1OCC(=O)N[C@@H](C)C(=O)N[C@H](CCC(=O)O)C(N)=O (stereo partly drawn)
[1]
  Survival increase: 0
[2]
  Survival increase: 1
[3]
  Survival increase: 0
[4]
  Survival increase: 1

## CC(=O)N[C@H]1CCCC[C@@H]1OCC(=O)N[C@@H](C)C(=O)N[C@H](CCC(=O)O)C(N)=O
[5]
  Survival increase: 1
[6]
  Survival increase: 0
[7]
  Survival increase: 0
[3]
  Survival increase: 0

## CC(=O)N[C@H]1CCCC[C@@H]1OCC(=O)N[C@@H](C)C(=O)N[C@H](CCC(=O)O)C(=O)O
[8]
  Survival increase: 2
[1]
  Survival increase: 0
[9]
  Survival increase: 1
[10]
  Survival increase: 2

## CC(=O)N[C@@H]1CCCC[C@H]1OCC(=O)N[C@@H](C)C(=O)N[C@H](CCC(=O)O)C(=O)O
[11]
  Survival increase: 3
[12]
  Survival increase: 3
[13]
  Survival increase: 2
[9]
  Survival increase: 1

## CCCCCCCCCCCC(=O)NC1CCCCC1OCC(=O)N[C@@H](C)C(=O)N[C@H](CCC(=O)O)C(N)=O (stereo partly drawn)
[11]
  Survival increase: 3
[14]
  Survival increase: 2
[1]
  Survival increase: 0
[15]
  Survival increase: 3

## CC(=O)N[C@@H]1CCCC[C@H]1OCC(=O)N[C@@H](C)C(=O)N[C@H](CCC(=O)O)C(N)=O
[16]
  Survival increase: 0
[1]
  Survival increase: 0
[7]
  Survival increase: 0
[9]
  Survival increase: 1

## CC(=O)NC1CCCCC1OCC(=O)N[C@@H](C)C(=O)N[C@H](CCC(=O)O)C(=O)O (stereo partly drawn)
[17]
  Number: 23.76 millions
[18]
  Macrophage activation: 237
[19]
  Number: 20.5 millions
[20]
  Number: 18.42 millions
[21]
  Macrophage activation: 1298
[22]
  Amount of [3H]thymidine: 10780 c.p.m.
[23]
  Number: 9.93 millions
[24]
  Amount of [3H]thymidine: 16830 c.p.m.
[25]
  Number: 8.14 millions
[26]
  Number: 11.7 millions
[27]
  Number: 2.87 millions
[28]
  Number: 0.92 millions
[29]
  Macrophage activation: 1709
[30]
  Macrophage activation: 431
[31]
  Macrophage activation: 489
[32]
  Amount of [3H]thymidine: 25990 c.p.m.
[33]
  Macrophage activation: 1494
[34]
  Number: 5.66 millions
[35]
  Number: 12.88 millions
[36]
  Number: 9.72 millions
[37]
  Number: 2.58 millions

## C[C@H](NC(=O)C1(C)OC2(C)CCCCC2(C)NC1=O)C(=O)N[C@H](CCC(=O)O)C(=O)O (stereo partly drawn)
[8]
  Survival increase: 2
[1]
  Survival increase: 0
[7]
  Survival increase: 0
[3]
  Survival increase: 0

## CC(C)(N1CC1C#N)N1CC1C(N)=O (stereo not drawn) [AZIMEXON]
[11]
  Survival increase: 3
[12]
  Survival increase: 3
[38]
  Survival increase: 3
[39]
  Survival increase: 3
